In ChEMBL document CHEMBL3877264, “Quinolidene-rhodanine conjugates: Facile synthesis and biological evaluation” (Eur J Med Chem, 2017):
In brackets after ≈: the same amount, converted by molar mass.

Assays:
[1] = system: Mycobacterium tuberculosis; assay: Growth inhibition of Mycobacterium tuberculosis H37Ra ATCC 25177 at active stage at 100 ug/ml measured after 8 days by XTT dye based two fold dilution method relative to control; format: functional; settings: H37Ra ATCC 25177, 192 h, read-out: GI
Summary of the method: (§1)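 MTB H37Ra was grown in Dubos medium, then exposed in Mycobacterium pheli minimal medium (pH 6.6) to compounds dissolved in DMSO. The assay ended on day 8 (active) or day 12 (dormant). Viable cells were measured by XTT reduction menadione assay at 470 nm, blank-corrected, relative to vehicle control. Triplicates were expressed as mean ± SD. MIC came from dose-response curves.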

[2] = Selectivity index, ratio of GI50 for human HeLa cells to MIC for Mycobacterium tuberculosis H37Ra ATCC 25177 at dormant stage; format: toxicity, cell-based; settings: read-out: Selectivity Index
Summary of the method: (§2)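 SI is the cell-line GI50 divided by the dormant-stage mycobacterial MIC. […] THP-1 macrophages were PMA-differentiated for 24 h.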

Pseudomonas fluorescens = assay: Antibacterial activity against Pseudomonas fluorescens NCIM 2036 measured after 8 hrs; format: functional; settings: NCIM 2036, 8 h
Summary of the method: (§3)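 Bacteria grown in LB at 37 °C and 180 rpm to OD 1. Compounds added to wells, then 0.1% inoculum of 1 OD culture (620 nm). Growth read as OD at 620 nm after 8 h for gram-negative and after 12 h for gram-positive strains.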

[3] = system: Mycobacterium tuberculosis; assay: Growth inhibition of Mycobacterium bovis BCG ATCC 35743 at active stage at 0.78 ug/ml measured after 8 days by nitrate reductase dye based two fold dilution method relative to control; format: functional; settings: BCG str. ATCC 35743, 192 h, read-out: GI
Summary of the method: (§4)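 M. bovis BCG was grown in Dubos medium and assayed in Mycobacterium pheli minimal medium (pH 6.6), with compounds from DMSO stocks. Incubation lasted 8 days for active and 12 days for dormant cultures. Viability was read by nitrate reductase at 540 nm against cell-free blanks, with vehicle set as 100% growth. Primary screen was at 30, 10 and 3 µg/ml, in triplicate, mean ± SD. MIC was taken from dose-response curves.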

[4] = Cytotoxicity against human A549 cells assessed as growth inhibition at 100 ug/ml measured after 48 hrs by MTT assay relative to control; format: toxicity, cell-based; settings: read-out: GI
[5] = Cytotoxicity against […]-differentiated human THP1 cells assessed as growth inhibition at 100 ug/ml measured after 48 hrs by MTT assay relative to control; format: toxicity, cell-based, THP-1; settings: read-out: GI
Summary of the method: (§5)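 MTT assay with 48 h compound exposure. THP-1 macrophages made by 24 h PMA treatment. Each concentration tested in triplicate in one experiment. % cytotoxicity = (control−test)/(control−blank)×100, with control = cells + DMSO and blank = medium without cells. IC50 from % survival versus concentration plots.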

[6] = system: Mycobacterium tuberculosis; assay: Growth inhibition of Mycobacterium tuberculosis H37Ra ATCC 25177 at dormant stage at 25 ug/ml measured after 12 days by XTT dye based two fold dilution method relative to control; format: functional; settings: H37Ra ATCC 25177, 288 h, read-out: GI; summary of the method: as §1
[7] = system: Mycobacterium tuberculosis; assay: Growth inhibition of Mycobacterium tuberculosis H37Ra ATCC 25177 at dormant stage at 100 ug/ml measured after 12 days by XTT dye based two fold dilution method relative to control; format: functional; settings: H37Ra ATCC 25177, 288 h, read-out: GI; summary of the method: as §1
[8] = system: Mycobacterium tuberculosis; assay: Growth inhibition of Mycobacterium bovis BCG ATCC 35743 at dormant stage at 10 ug/ml measured after 12 days by nitrate reductase dye based two fold dilution method relative to control; format: functional; settings: BCG str. ATCC 35743, 288 h, read-out: GI; summary of the method: as §4
[9] = Cytotoxicity against […]-differentiated human THP1 cells measured after 48 hrs by MTT assay; format: toxicity, cell-based, THP-1; summary of the method: as §5
[10] = Cytotoxicity against human HeLa cells measured after 48 hrs by MTT assay; format: toxicity, cell-based
[11] = system: Mycobacterium tuberculosis; assay: Growth inhibition of Mycobacterium bovis BCG ATCC 35743 at active stage at 1.56 ug/ml measured after 8 days by nitrate reductase dye based two fold dilution method relative to control; format: functional; settings: BCG str. ATCC 35743, 192 h, read-out: GI; summary of the method: as §4
[12] = Selectivity index, ratio of GI50 for HUVEC to MIC for Mycobacterium tuberculosis H37Ra ATCC 25177 at dormant stage
Candida albicans = assay: Antifungal activity against Candida albicans NCIM 3471 by standard agar method; format: functional
Summary of the method: (§6)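 MICs determined by standard agar method; DMSO as solvent control.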

Escherichia coli = assay: Growth inhibition of Escherichia coli NCIM 2688 at 30 ug/ml measured after 8 hrs relative to control; format: functional; settings: NCIM 2688, 8 h, read-out: GI; summary of the method: as §3
[13] = system: Mycobacterium tuberculosis; assay: Growth inhibition of Mycobacterium bovis BCG ATCC 35743 at dormant stage at 3 ug/ml measured after 12 days by nitrate reductase dye based two fold dilution method relative to control; format: functional; settings: BCG str. ATCC 35743, 288 h, read-out: GI; summary of the method: as §4
[14] = system: Mycobacterium tuberculosis; assay: Growth inhibition of Mycobacterium bovis BCG ATCC 35743 at dormant stage measured after 12 days by nitrate reductase dye based two fold dilution method; format: functional; settings: BCG str. ATCC 35743, 288 h; summary of the method: as §4
[15] = system: Mycobacterium tuberculosis; assay: Growth inhibition of Mycobacterium bovis BCG ATCC 35743 at dormant stage at 50 ug/ml measured after 12 days by nitrate reductase dye based two fold dilution method relative to control; format: functional; settings: BCG str. ATCC 35743, 288 h, read-out: GI; summary of the method: as §4
[16] = system: Mycobacterium tuberculosis; assay: Growth inhibition of Mycobacterium bovis BCG ATCC 35743 at active stage at 100 ug/ml measured after 8 days by nitrate reductase dye based two fold dilution method relative to control; format: functional; settings: BCG str. ATCC 35743, 192 h, read-out: GI
[17] = system: Mycobacterium tuberculosis; assay: Growth inhibition of Mycobacterium bovis BCG ATCC 35743 at dormant stage at 1.56 ug/ml measured after 12 days by nitrate reductase dye based two fold dilution method relative to control; format: functional; settings: BCG str. ATCC 35743, 288 h, read-out: GI; summary of the method: as §4
[18] = system: Mycobacterium tuberculosis; assay: Growth inhibition of Mycobacterium bovis BCG ATCC 35743 at dormant stage at 30 ug/ml measured after 12 days by nitrate reductase dye based two fold dilution method relative to control; format: functional; settings: BCG str. ATCC 35743, 288 h, read-out: GI; summary of the method: as §4
[19] = Antifungal activity against Cryptococcus neoformans NCIM 576 by standard agar method; format: functional; summary of the method: as §6
[20] = system: Mycobacterium tuberculosis; assay: Growth inhibition of Mycobacterium bovis BCG ATCC 35743 at dormant stage at 12.5 ug/ml measured after 12 days by nitrate reductase dye based two fold dilution method relative to control; format: functional; settings: BCG str. ATCC 35743, 288 h, read-out: GI
[21] = system: Mycobacterium tuberculosis; assay: Growth inhibition of Mycobacterium tuberculosis H37Ra ATCC 25177 at active stage at 3.13 ug/ml measured after 8 days by XTT dye based two fold dilution method relative to control; format: functional; settings: H37Ra ATCC 25177, 192 h, read-out: GI; summary of the method: as §1
Bacillus subtilis = assay: Antibacterial activity against Bacillus subtilis NCIM 2079 measured after 12 hrs; format: functional; settings: NCIM 2079, 12 h; summary of the method: as §3
[22] = Cytotoxicity against human PANC1 cells assessed as growth inhibition at 100 ug/ml measured after 48 hrs by MTT assay relative to control; format: toxicity, cell-based, PANC-1; settings: read-out: GI
[23] = Selectivity index, ratio of GI50 for human A549 cells to MIC for Mycobacterium tuberculosis H37Ra ATCC 25177 at dormant stage; format: toxicity, cell-based; settings: read-out: Selectivity Index; summary of the method: as §2
[24] = Selectivity index, ratio of GI50 for human PANC1 cells to MIC for Mycobacterium tuberculosis H37Ra ATCC 25177 at dormant stage; format: toxicity, cell-based, PANC-1; settings: read-out: Selectivity Index; summary of the method: as §2
[25] = system: Mycobacterium tuberculosis; assay: Growth inhibition of Mycobacterium bovis BCG ATCC 35743 at active stage at 3.13 ug/ml measured after 8 days by nitrate reductase dye based two fold dilution method relative to control; format: functional; settings: BCG str. ATCC 35743, 192 h, read-out: GI; summary of the method: as §4

Row | SMILES | inhibition of growth at 100 µg/mL [1] [%] | selectivity ratio [2] | MIC (Pseudomonas fluorescens) [µg/mL] | inhibition of growth at 0.78 µg/mL [3] [%] | inhibition at 48 h, 100 ug/ml [4] [%] | inhibition at 48 h, 100 ug/ml [5] [%] | inhibition of growth at 25 µg/mL [6] [%] | inhibition of growth at 100 µg/mL [7] [%] | inhibition of growth at 10 µg/mL [8] [%] | GI50 at 48 h [9] [µg/mL] | GI50 at 48 h [10] [µg/mL] | inhibition of growth at 1.56 µg/mL [11] [%] | Selectivity Index [12] | MIC (Candida albicans) [µg/mL] | inhibition of growth at 30 µg/mL (Escherichia coli) [%] | inhibition of growth at 3 µg/mL [13] [%] | IC50 [14] [µg/mL] | IC90 [14] [µg/mL] | inhibition of growth at 50 µg/mL [15] [%] | inhibition of growth at 100 µg/mL [16] [%] | also measured
1 | O=C1NC(=S)S/C1=C\c1cc2cc(Cl)ccc2nc1Cl | 92.7 | 15.6 | 2.8 (≈ 8.21 µM) | 7.4 | 26.9 | 29.1 | 96.8 | 85.4 | 99.6 | > 100 | > 100 | 86.2 | 15.6 | 100 (≈ 293 µM) | 92.8 | 99.8 | 1.3 (≈ 3.81 µM) | 2.2 (≈ 6.45 µM) | 101 | 98.4 | inhibition of growth at 1.56 µg/mL [17]: 60.5%; inhibition of growth at 30 µg/mL [18]: 99.2%; MIC [19]: 100 µg/mL (≈ 293 µM); inhibition of growth at 12.5 µg/mL [20]: 100%; inhibition of growth at 3.13 µg/mL [21]: 81.1%; MIC (Bacillus subtilis): 9.33 µg/mL (≈ 27.3 µM); inhibition at 48 h, 100 ug/ml [22]: 25.2%; selectivity ratio [23]: 15.6; selectivity ratio [24]: 15.6; inhibition of growth at 3.13 µg/mL [25]: 98.9%
2 | Cc1cccc2cc(/C=C3\SC(=S)NC3=O)c(Cl)nc12 | 113 | 7.8 | > 30 | -28.7 | 32.9 | 2.58 | 103 | 104 | -5.12 | > 100 | > 100 | -33.4 | 7.8 | 200 (≈ 623 µM) | 39.9 | -6.23 | 5.1 (≈ 15.9 µM) | 9.5 (≈ 29.6 µM) | 100 | 93.2 | inhibition of growth at 1.56 µg/mL [17]: -20.5%; inhibition of growth at 30 µg/mL [18]: 60.5%; MIC [19]: 100 µg/mL (≈ 312 µM); inhibition of growth at 12.5 µg/mL [20]: 95.4%; inhibition of growth at 3.13 µg/mL [21]: 39.9%; MIC (Bacillus subtilis): > 30 µg/mL; inhibition at 48 h, 100 ug/ml [22]: 30.9%; selectivity ratio [23]: 7.8; selectivity ratio [24]: 7.8; inhibition of growth at 3.13 µg/mL [25]: -17.7%
3 | O=C1NC(=S)S/C1=C\c1cc2cc(F)ccc2nc1Cl | 101 | 5.6 | > 30 | -54.6 | 40 | 19.2 | 95.7 | 97.3 | 16.9 | > 100 | > 100 | -13.2 | 5.6 | 50 (≈ 154 µM) | 46.4 | 0.38 | 3.9 (≈ 12 µM) | 5.2 (≈ 16 µM) | 100 | 97.7 | inhibition of growth at 1.56 µg/mL [17]: -2.98%; inhibition of growth at 30 µg/mL [18]: 76.5%; MIC [19]: 25 µg/mL (≈ 77 µM); inhibition of growth at 12.5 µg/mL [20]: 100%; inhibition of growth at 3.13 µg/mL [21]: 52.6%; MIC (Bacillus subtilis): > 30 µg/mL; inhibition at 48 h, 100 ug/ml [22]: 37.5%; selectivity ratio [23]: 5.6; selectivity ratio [24]: 5.6; inhibition of growth at 3.13 µg/mL [25]: 71.3%
